Experimental findings from ChEMBL document CHEMBL5357072, “Structural Modification of Noscapine via Photoredox/Nickel Dual Catalysis for the Discovery of S-Phase Arresting Agents” (ACS Med Chem Lett, 2024) are described below.

Data set [1] concerns JeKo-1. Kind of data set: Antiproliferative activity against human JeKo-1 cells assessed as inhibition of cell growth incubated for 48 hrs by CCK8 assay. The following applies: JeKo-1, 48 h. The data set is classed as functional, cell-based. The method, boiled down: (§1)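 CCK-8 growth-inhibition assay in the malignant haematological lines MOLM-13, NB4 and Jeko-1 and in normal PBMC. Cells were treated across a range of doses and IC50 taken as the half-maximal growth-inhibitory concentration. Data are mean ± SD of triplicate samples, and experiments were repeated at least three times.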

For data set [2], the system named is MOLM-13. In words: Antiproliferative activity against human MOLM-13 cells assessed as inhibition of cell growth incubated for 48 hrs by CCK8 assay. Format: functional, cell-based. Particulars: MOLM-13, 48 h. The method, boiled down: as §1
On the technique in general: Tetrazolium dyes change colour on reduction, which living cells bring about.

Data set [3] deals with NB-4. Kind of data set: Antiproliferative activity against human NB4 cells assessed as inhibition of cell growth incubated for 48 hrs by CCK8 assay. The data set is classed as functional, cell-based. Particulars: NB-4, 48 h. The method in brief: as §1
The subject of data set [4] is MOLM-13. In words: Cell cycle arrest in human MOLM-13 cells assessed as accumulation of G2/M phase cells at 2.5 uM incubated for 24 hrs by RNase A/PI staining based flow cytometry analysis (reference value: 11.74%). Format: functional.
For data set [5], the system named is MOLM-13. In words: Cell cycle arrest in human MOLM-13 cells assessed as accumulation of G0/G1 phase cells at 5 uM incubated for 24 hrs by RNase A/PI staining based flow cytometry analysis (reference value: 38.14%). The data set is classed as functional. For orientation: A flow cytometer gives signals particle by particle.
A further data set deals with A549. Kind of data set: Antiproliferative activity against human A549 cells assessed as cell growth inhibition at 10 uM incubated for 48 hrs by CCK8 assay relative to control. The data set is classed as functional. The following applies: read-out: GI. The method in brief: (§2)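 Single-concentration screen of six cancer cell lines. Cells were exposed to 10 μM compound and growth was measured by CCK-8 assay. Results are reported as inhibition rate at 10 μM.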

Data set [6] concerns MOLM-13. Kind of data set: Induction of apoptosis in human MOLM-13 cells assessed as late apoptotic cells at 2.5 uM incubated for 48 hrs by Annexin V-FITC/PI staining based flow cytometric analysis (reference value: 3.17%). Format: functional.
The subject of data set [7] is MOLM-13. Kind of data set: Cell cycle arrest in human MOLM-13 cells assessed as accumulation of S phase cells at 10 uM incubated for 24 hrs by RNase A/PI staining based flow cytometry analysis (reference value: 50.12%). The data set is classed as functional.
The test system of a further data set is PBMC. Kind of data set: Cytotoxicity against human PBMC assessed as reduction in cell viability incubated for 48 hrs by CCK8 assay. The data set is classed as toxicity, cell-based. The method, boiled down:
as §1

For a further data set, the system named is U-251. In words: Antiproliferative activity against human U-251 cells assessed as cell growth inhibition at 10 uM incubated for 48 hrs by CCK8 assay relative to control. Format: functional. The following applies: read-out: GI. The method in brief: as §2
For data set [8], the system named is MOLM-13. Kind of data set: Antiproliferative activity against human MOLM-13 cells assessed as cell growth inhibition at 10 uM incubated for 48 hrs by CCK8 assay relative to control. Format: functional. Particulars: read-out: GI. The method in brief:
as §2

For data set [9], the system named is MOLM-13. In words: Cell cycle arrest in human MOLM-13 cells assessed as accumulation of G0/G1 phase cells at 10 uM incubated for 24 hrs by RNase A/PI staining based flow cytometry analysis (reference value: 38.14%). Format: functional.
The subject of data set [10] is MOLM-13. Kind of data set: Induction of apoptosis in human MOLM-13 cells assessed as viable cells at 2.5 uM incubated for 48 hrs by Annexin V-FITC/PI staining based flow cytometric analysis (reference value: 92.24%). The data set is classed as functional. The following applies: read-out: Activity.
Data set [11] concerns MOLM-13. Kind of data set: Induction of apoptosis in human MOLM-13 cells assessed as necrotic cells at 10 uM incubated for 48 hrs by Annexin V-FITC/PI staining based flow cytometric analysis (reference value: 0.48%). The data set is classed as functional.
Data set [12] concerns MOLM-13. In words: Induction of apoptosis in human MOLM-13 cells assessed as early apoptotic cells at 2.5 uM incubated for 48 hrs by Annexin V-FITC/PI staining based flow cytometric analysis (reference value: 4.10%). The data set is classed as functional.
The test system of a further data set is HeLa. In words: Antiproliferative activity against human HeLa cells assessed as cell growth inhibition at 10 uM incubated for 48 hrs by CCK8 assay relative to control. The data set is classed as functional. The following applies: read-out: GI. The method in brief:
as §2

In data set [13] the test system is MOLM-13. Kind of data set: Cell cycle arrest in human MOLM-13 cells assessed as accumulation of G0/G1 phase cells at 2.5 uM incubated for 24 hrs by RNase A/PI staining based flow cytometry analysis (reference value: 38.14%). The data set is classed as functional.
The test system of data set [14] is NB-4. In words: Antiproliferative activity against human NB4 cells assessed as cell growth inhibition at 10 uM incubated for 48 hrs by CCK8 assay relative to control. The data set is classed as functional. Particulars: read-out: GI. The method in brief:
as §2

For data set [15], the system named is MOLM-13. In words: Induction of apoptosis in human MOLM-13 cells assessed as viable cells at 10 uM incubated for 48 hrs by Annexin V-FITC/PI staining based flow cytometric analysis (reference value: 92.24%). The data set is classed as functional. The following applies: read-out: Activity.
In data set [16] the test system is MOLM-13. Kind of data set: Cell cycle arrest in human MOLM-13 cells assessed as accumulation of S phase cells at 5 uM incubated for 24 hrs by RNase A/PI staining based flow cytometry analysis (reference value: 50.12%). Format: functional.
Data set [17] concerns MOLM-13. Kind of data set: Induction of apoptosis in human MOLM-13 cells assessed as viable cells at 5 uM incubated for 48 hrs by Annexin V-FITC/PI staining based flow cytometric analysis (reference value: 92.24%). Format: functional. The following applies: read-out: Activity.
Data set [18] has as its system MOLM-13. In words: Induction of apoptosis in human MOLM-13 cells assessed as necrotic cells at 2.5 uM incubated for 48 hrs by Annexin V-FITC/PI staining based flow cytometric analysis (reference value: 0.48%). The data set is classed as functional.
In data set [19] the test system is MOLM-13. In words: Induction of apoptosis in human MOLM-13 cells assessed as late apoptotic cells at 5 uM incubated for 48 hrs by Annexin V-FITC/PI staining based flow cytometric analysis (reference value: 3.17%). Format: functional.
The subject of data set [20] is MOLM-13. Kind of data set: Cell cycle arrest in human MOLM-13 cells assessed as accumulation of S phase cells at 2.5 uM incubated for 24 hrs by RNase A/PI staining based flow cytometry analysis (reference value: 50.12%). The data set is classed as functional.
Data set [21] deals with MOLM-13. In words: Cell cycle arrest in human MOLM-13 cells assessed as accumulation of G2/M phase cells at 5 uM incubated for 24 hrs by RNase A/PI staining based flow cytometry analysis (reference value: 11.74%). The data set is classed as functional.
Data set [22] deals with MOLM-13. Kind of data set: Induction of apoptosis in human MOLM-13 cells assessed as late apoptotic cells at 10 uM incubated for 48 hrs by Annexin V-FITC/PI staining based flow cytometric analysis (reference value: 3.17%). The data set is classed as functional.
For data set [23], the system named is MOLM-13. Kind of data set: Induction of apoptosis in human MOLM-13 cells assessed as necrotic cells at 5 uM incubated for 48 hrs by Annexin V-FITC/PI staining based flow cytometric analysis (reference value: 0.48%). The data set is classed as functional.
The test system of data set [24] is MOLM-13. Kind of data set: Cell cycle arrest in human MOLM-13 cells assessed as accumulation of G2/M phase cells at 10 uM incubated for 24 hrs by RNase A/PI staining based flow cytometry analysis (reference value: 11.74%). The data set is classed as functional.
Data set [25] relates to JeKo-1. In words: Antiproliferative activity against human JeKo-1 cells assessed as cell growth inhibition at 10 uM incubated for 48 hrs by CCK8 assay relative to control. Format: functional. Particulars: read-out: GI. The method, boiled down: as §2
For data set [26], the system named is MOLM-13. Kind of data set: Induction of apoptosis in human MOLM-13 cells assessed as early apoptotic cells at 5 uM incubated for 48 hrs by Annexin V-FITC/PI staining based flow cytometric analysis (reference value: 4.10%). The data set is classed as functional.
Data set [27] deals with MOLM-13. In words: Induction of apoptosis in human MOLM-13 cells assessed as early apoptotic cells at 10 uM incubated for 48 hrs by Annexin V-FITC/PI staining based flow cytometric analysis (reference value: 4.10%). The data set is classed as functional.

What is called IC50 is the midpoint of a concentration-inhibition curve.

Some results are limits rather than exact numbers.

On to `COc1ccc2c(c1OC)C(=O)O[C@@H]2[C@H]1c2c(c(CC3CN(C(C)=O)C3)c3c(c2OC)OCO3)CCN1C`, for which the IC50 in the data set with JeKo-1 [1], with MOLM-13 [2] and with NB-4 [3] was above 20 µM each time.
On to `COc1ccc2c(c1OC)C(=O)O[C@@H]2[C@@H]1NCCc2c(CC3CN(C(=O)OCc4ccccc4)C3)c3c(c(OC)c21)OCO3`, for which the IC50 with JeKo-1 [1] stood at 7.57 µM; with MOLM-13 [2], 7.78 µM; in the data set on NB-4 [3], 13.2 µM.
In the case of `COc1ccc2c(c1OC)C(=O)O[C@@H]2[C@H]1c2c(c(CC3CN(C(=O)OCc4ccccc4)C3)c3c(c2OC)OCO3)CCN1C(=O)OC(C)(C)C`, the results for the IC50 with JeKo-1 [1], in the data set on MOLM-13 [2] and in the data set on NB-4 [3] were 3.39 µM, 3.12 µM and 5.25 µM, respectively. The Activity is given as 16.36% in the data set with MOLM-13 [4]; 16.37% in the data set with MOLM-13 [5]; 4.35% in the data set with MOLM-13 [6]; 82.44% in the data set on MOLM-13 [7]; “Non-Toxic” in the data set on PBMC; 12.45% in the data set with MOLM-13 [9]. Also, the Activity was found to be 3.2% with MOLM-13 [11]; 5.01% in the data set with MOLM-13 [12]; 36.94% in the data set with MOLM-13 [13]; 73.67% with MOLM-13 [16]; 0.52% in the data set on MOLM-13 [18]; 18.62% in the data set with MOLM-13 [19]. The Activity stood at 46.7% in the data set on MOLM-13 [20]; 9.96% in the data set with MOLM-13 [21]; 23.68% in the data set with MOLM-13 [22]; 2.41% in the data set on MOLM-13 [23]; 5.11% with MOLM-13 [24]; 16.95% with MOLM-13 [26]. The Activity in the data set with MOLM-13 [27] is recorded as 19.67%. Moreover, the inhibition of growth at 10 µM in the data set on A549 is 57%; in the data set with U-251, 37.1%; in the data set with MOLM-13 [8], 79.8%; in the data set with HeLa, 62.7%; in the data set with NB-4 [14], 60.5%; in the data set on JeKo-1 [25] it was 74.3%. Besides, in the data set on MOLM-13 [10], the viability at 2.5 µM was determined as 90.1%. In addition, the viability at 10 µM in the data set on MOLM-13 [15] came to 53.5%. In the data set with MOLM-13 [17], the viability at 5 µM was 62%.
In the case of `CCNC(=O)N1CCc2c(CC3CN(C(=O)OCc4ccccc4)C3)c3c(c(OC)c2[C@@H]1[C@H]1OC(=O)c2c1ccc(OC)c2OC)OCO3`, the figures for the IC50 with JeKo-1 [1], with MOLM-13 [2] and in the data set with NB-4 [3] were 6.97 µM, 6.47 µM and 10.4 µM, respectively.
Turning to `COc1ccc2c(c1OC)C(=O)O[C@@H]2[C@H]1c2c(c(Br)c3c(c2OC)OCO3)CCN1C`, the IC50 with JeKo-1 [1] turned out to be 11.5 µM; with MOLM-13 [2], 15.3 µM; in the data set with NB-4 [3] it was 16.3 µM. The inhibition of growth at 10 µM in the data set on A549 was 15.9%; in the data set on U-251, below 5%; in the data set with MOLM-13 [8] it was 41.9%; in the data set with HeLa it was 28.1%; in the data set with NB-4 [14], 38.3%; in the data set with JeKo-1 [25], 48.9%. Also, the Activity with MOLM-13 [7] came to 30.6%; in the data set with MOLM-13 [9] it was 32.96%; in the data set on MOLM-13 [11], 0.69%; in the data set on MOLM-13 [22], 10.56%; in the data set with MOLM-13 [24] it was 36.44%; with MOLM-13 [27], 10.63%. In the data set on MOLM-13 [15], the viability at 10 µM was 78.1%.
